In ChEMBL document CHEMBL2062386, “Discovery of LFF571: an investigational agent for Clostridium difficile infection” (J Med Chem, 2012):
Converted amounts (≈) assume the structure as drawn. The source made the active and inactive calls. The calls are words filed in the database; no cut-off is given here.

Tests used:
[1] = Drug level in Clostridium difficile infected golden syrian hamster cecum at 20 mg/kg, po qd administered for 5 days measured at 1 hr post dose; type: ADME, organism-based, Mesocricetus auratus, Caecum; set-up: dose 20 mg/kg, route oral; conditions: read-out: Drug uptake
How it was run: (§1)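 C. difficile-infected hamsters received 20 mg/kg orally (0.6 mL at 3.3 mg/mL) once daily for 5 days. At 1 and 3 h after the fifth dose, 3 animals per time point were sampled: plasma (K2-EDTA, cardiac puncture) and cecal contents. Cecal contents were homogenized in PBS/25% acetonitrile (final 1:25 dilution). Samples were protein-precipitated with acetonitrile containing glyburide internal standard.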

[2] = Binding affinity to Escherichia coli GDPNP-labelled EF-Tu by surface plasmon resonance analysis
[3] = Plasma concentration in Clostridium difficile infected golden syrian hamster at 20 mg/kg, po qd administered for 5 days measured at 3 hrs post dose; type: ADME, organism-based, Mesocricetus auratus; set-up: dose 20 mg/kg, route oral; conditions: for Cp: in vivo, 3 h, BLD = below limit of detection; how it was run: as §1
[4] = system: Staphylococcus aureus; test: Antibacterial activity against Staphylococcus aureus A4.018 by broth microdilution method; type: functional
[5] = system: Enterococcus faecalis; test: Antibacterial activity against Enterococcus faecalis ATCC 29212 by broth microdilution method; type: functional
How it was run: (§2)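 Broth microdilution MICs were run per CLSI M07-A8 (2009). The strain panel included C. difficile ATCC 43255, E. faecalis ATCC 29212 and S. pyogenes ATCC BAA-595.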

[6] = Oral bioavailability in Sprague-Dawley rat; type: ADME, organism-based; conditions: in vivo
How it was run: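 Male Sprague–Dawley rats (220–270 g, N = 2 or 3) were used, including iv dosing. Rats were fasted overnight and for 8 h post-dose. Plasma (K2-EDTA) was protein-precipitated with acetonitrile containing glyburide internal standard and analysed by LC–MS/MS (C18, formic acid water/acetonitrile gradient).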

[7] = system: Escherichia coli; test: Inhibition of protein synthesis in Escherichia coli S30 extract at 2 uM after 75 mins by luciferase based luminescence assay relative to GE2270A; type: functional
[8] = Plasma concentration in Clostridium difficile infected golden syrian hamster at 20 mg/kg, po qd administered for 5 days measured at 1 hr post dose; type: ADME, organism-based, Mesocricetus auratus; set-up: dose 20 mg/kg, route oral; conditions: for concentration at 1 h: golden Syrian, plasma; how it was run: as §1
[9] = system: Enterococcus faecium; test: Antibacterial activity against Enterococcus faecium 7130724 by broth microdilution method; type: functional
[10] = system: Streptococcus pyogenes; test: Antibacterial activity against Streptococcus pyogenes ATCC BAA-595 by broth microdilution method; type: functional; how it was run: as §2
[11] = Drug level in Clostridium difficile infected golden syrian hamster cecum at 20 mg/kg, po qd administered for 5 days measured at 3 hrs post dose; type: ADME, organism-based, Mesocricetus auratus, Caecum; set-up: dose 20 mg/kg, route oral; conditions: read-out: Drug uptake; how it was run: as §1
[12] = system: Staphylococcus aureus; test: Antibacterial activity against Staphylococcus aureus ATCC 49951 infected in CD1 mouse assessed as mouse survival up to 5 days; type: functional; conditions: ATCC 49951, 120 h
How it was run: (§3)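 Female CD1 mice (21–25 g) were infected ip with 1 × 10^8 CFU/mouse, 10–100× the minimal lethal dose. E. faecalis NB04025 was given in 50% rat fecal extract and S. aureus ATCC 49951 in 0.9% NaCl. Compound was given by iv tail-vein bolus at 1 and 5 h post-inoculation, at several dose levels (6 mice/group). ED50 with 95% CI was derived by probit analysis of day-5 survival.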

[13] = Antibacterial activity against Clostridium difficile ATCC 43255 infected in golden syrian hamster assessed as survival rate at 0.2 mg/kg, po qd administered days 1 to 5 measured on days 6 to 21; type: functional; conditions: Clostridioides difficile
How it was run: (§4)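 Golden Syrian hamsters got clindamycin 10 mg/kg sc on day −1. On day 0 they were gavaged with ~7.5 × 10^6 CFU C. difficile ATCC 43255 (0.75 mL). From 24 h post-infection they were dosed orally once daily for up to 5 days (8/dose), in a NaOH/PEG-400/2.5% Cremophor EL solution diluted in pH 7.4 PBS. Vehicle controls were included, and animals were observed twice daily through day 21.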

[14] = Antibacterial activity against Clostridium difficile ATCC 43255 infected in golden syrian hamster assessed as survival rate at 2 mg/kg, po qd administered days 1 to 5 measured on days 6 to 21; type: functional; conditions: Clostridioides difficile; how it was run: as §4
[15] = system: Enterococcus faecalis; test: Antibacterial activity against Enterococcus faecalis NB04025 infected in CD1 mouse assessed as mouse survival up to 5 days; type: functional; conditions: NB04025, 120 h; how it was run: as §3
[16] = system: Clostridium difficile ATCC 43255; test: Antibacterial activity against Clostridium difficile ATCC 43255 infected in golden syrian hamster assessed as decrease in toxin level in cecum after 21 days by ELISA; type: functional; conditions: Caecum
How it was run: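 In the clindamycin-pretreated, C. difficile-infected hamster model, oral compound was given once daily on days 1–5. Surviving animals were euthanized at study end (day 21). Cecal homogenates were assayed for C. difficile toxins A and B by Tox A/B II ELISA per kit directions.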

[17] = Antibacterial activity against Clostridium difficile ATCC 43255 by broth microdilution method; type: functional; conditions: Clostridioides difficile; how it was run: as §2
[18] = Antibacterial activity against Clostridium difficile ATCC 43255 infected in golden syrian hamster assessed as survival rate at 20 mg/kg, po qd administered days 1 to 5 measured on days 6 to 21; type: functional; conditions: Clostridioides difficile; how it was run: as §4
[19] = system: Clostridium difficile ATCC 43255; test: Antibacterial activity against Clostridium difficile ATCC 43255 infected in po dosed golden syrian hamster assessed as survival rate administered qd for days 1 to 5 measured on after 6 to 21 days; type: functional, organism-based; how it was run: as §4
[20] = system: Escherichia coli; test: Inhibition of protein synthesis in Escherichia coli S30 extract after 75 mins by luciferase based luminescence assay relative to GE2270A; type: functional, organism-based

SMILES | concentration at 1 h [1] [µM] | Kd [2] [nM] | MIC [4] [µg/mL] | MIC [5] [µg/mL] | inhibition at 2 µM [7] [%] | concentration at 1 h [8] [µM] | MIC [9] [µg/mL] | MIC [10] [µg/mL] | concentration at 3 h [11] [µM] | ED50 [12] [mg/kg] | survival at 0.2 mg/kg [13] [%] | survival at 2 mg/kg [14] [%] | ED50 [15] [mg/kg] | Activity [16] | MIC [17] [µg/mL] | survival at 20 mg/kg [18] [%] | Cp [3] | other results
CNC(=O)C[C@@H]1NC(=O)c2csc(n2)-c2ccc(-c3nc(N(CCCCC(=O)O)C(=O)O[C@H]4CC[C@H](C(=O)O)CC4)cs3)nc2-c2csc(n2)-c2csc(n2)[C@H]([C@@H](O)c2ccccc2)NC(=O)CNC(=O)c2nc(sc2COC)[C@H](C(C)C)NC(=O)c2nc1sc2C [LFF-571] | 61 | 6 | 0.125 (≈ 0.0915 µM) | < 0.06 | 67 | 0.0448 | < 0.06 | 1 (≈ 0.732 µM) | 208 | 6.9 | 0 | 100 | 2.2 | Active | 0.03 (≈ 0.022 µM) | 100 | – | concentration at 3 h ([3]; golden Syrian, plasma): 0.0052 µM; bioavailability [6]: < 0.1%
CNC(=O)C[C@@H]1NC(=O)c2csc(n2)-c2ccc(-c3nc(NC(=O)[C@H]4CC[C@H](C(=O)O)CC4)cs3)nc2-c2csc(n2)-c2csc(n2)[C@H]([C@@H](O)c2ccccc2)NC(=O)CNC(=O)c2nc(sc2COC)[C@H](C(C)C)NC(=O)c2nc1sc2C | 18 | 43 | 0.125 (≈ 0.1 µM) | 0.06 (≈ 0.048 µM) | 30 | – | 0.06 (≈ 0.048 µM) | 4 (≈ 3.2 µM) | 39 | 5.2 | 0 | 62.5 | 0.6 | Active | 0.06 (≈ 0.048 µM) | 100 | BLD | Cp ([8]; in vivo, 1 h, BLD = below limit of detection): BLD; Survival [19]: Dose-dependent effect
CNC(=O)C[C@@H]1NC(=O)c2csc(n2)-c2ccc(-c3nc(N(CCCC(=O)O)C(=O)OCCCC(=O)O)cs3)nc2-c2csc(n2)-c2csc(n2)[C@H]([C@@H](O)c2ccccc2)NC(=O)CNC(=O)c2nc(sc2COC)[C@H](C(C)C)NC(=O)c2nc1sc2C | 129 | 8 | 1 (≈ 0.762 µM) | 0.5 (≈ 0.381 µM) | – | 0.0639 | 0.5 (≈ 0.381 µM) | 2 (≈ 1.52 µM) | 72 | 11 | 0 | 100 | 11 | Active | 0.03 (≈ 0.0229 µM) | 100 | BLD | –
CNC(=O)C[C@@H]1NC(=O)c2csc(n2)-c2ccc(-c3nc(C4=N[C@H](C(=O)N5CCC[C@H]5C(N)=O)CO4)cs3)nc2-c2csc(n2)-c2csc(n2)[C@H]([C@@H](O)c2ccccc2)NC(=O)CNC(=O)c2nc(sc2COC)[C@H](C(C)C)NC(=O)c2nc1sc2C | – | 3 | 0.25 (≈ 0.194 µM) | 0.5 (≈ 0.387 µM) | 30 | – | 0.25 (≈ 0.194 µM) | 1 (≈ 0.775 µM) | – | – | – | – | – | – | 0.015 (≈ 0.0116 µM) | – | – | IC50 [20]: 2000 nM
